{"source": "ChEMBL document CHEMBL3853327", "about": "(J Med Chem, 2016)", "data": [{"system": "Human immunodeficiency virus 1", "test": "Antiviral activity against HIV1 3B harboring reverse transcriptase L100I mutant infected in human MT4 cells assessed as protection against virus induced cytotoxicity after 5 days by MTT assay", "format": "functional, cell-based", "conditions": "Human immunodeficiency virus 1, 3B, MT4, 120 h", "outline": "(§1)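 MTT cytopathicity assay in MT-4 cells (6 × 10^5 cells/mL). Compounds serially diluted 5-fold in triplicate wells, run in parallel on infected and mock-infected cells. Virus added at 100−300 CCID50 per well. Viability read spectrophotometrically at 540 and 690 nm after 5 days, using the median OD of three wells. EC50 is the concentration giving 50% protection from viral cytopathogenicity.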", "units": {"EC50": "nM"}, "values": [{"smiles": "CNS(=O)(=O)c1ccc(CN2CCC(Nc3nc(Oc4c(C)cc(C#N)cc4C)c4sccc4n3)CC2)cc1", "EC50": 4.5}]}, {"system": "Human immunodeficiency virus 1", "test": "Antiviral activity against HIV1 3B harboring reverse transcriptase K103N mutant infected in human MT4 cells assessed as protection against virus induced cytotoxicity after 5 days by MTT assay", "format": "functional, cell-based", "conditions": "Human immunodeficiency virus 1, 3B, MT4, 120 h", "outline": "as §1", "units": {"EC50": "nM"}, "values": [{"smiles": "CNS(=O)(=O)c1ccc(CN2CCC(Nc3nc(Oc4c(C)cc(C#N)cc4C)c4sccc4n3)CC2)cc1", "EC50": 1.5}]}, {"system": "not listed separately", "test": "Selectivity index, ratio of CC50 for human mock-infected MT4 cells to EC50 for HIV1 3B harboring reverse transcriptase L100I mutant infected in human MT4 cells", "format": "toxicity, cell-based", "conditions": "MT4 cells (mock-infected for CC50, HIV-1 infected for EC50)", "outline": "(§2)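 Selectivity index is CC50/EC50. CC50 is the concentration that reduces OD540 of mock-infected MT-4 cells by 50% in the 5-day MTT assay. EC50 is the 50% protection from virus-induced cytopathicity, measured in parallel on infected wells.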", "values": [{"smiles": "CNS(=O)(=O)c1ccc(CN2CCC(Nc3nc(Oc4c(C)cc(C#N)cc4C)c4sccc4n3)CC2)cc1", "selectivity ratio": 972}]}, {"system": "not listed separately", "test": "Selectivity index, ratio of CC50 for human mock-infected MT4 cells to EC50 for wild type HIV1 3B harboring reverse transcriptase infected in human MT4 cells", "format": "toxicity, cell-based", "conditions": "MT4 cells (mock-infected for CC50, HIV-1 infected for EC50)", "outline": "as §2", "values": [{"smiles": "CNS(=O)(=O)c1ccc(CN2CCC(Nc3nc(Oc4c(C)cc(C#N)cc4C)c4sccc4n3)CC2)cc1", "selectivity ratio": 2790}]}, {"system": "not listed separately", "test": "Cytotoxicity against human mock-infected MT4 cells assessed as reduction in cell viability after 5 days by MTT assay", "format": "toxicity, cell-based", "conditions": "not given", "outline": "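Mock-infected MT-4 cells (6 × 10^5 cells/mL at seeding) with serial 5-fold compound dilutions in triplicate wells. Viability read by MTT after 5 days, absorbance at 540 and 690 nm, median OD of three wells. CC50 is the concentration reducing OD540 of mock-infected cells by 50%.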", "units": {"CC50 at 120 h": "nM"}, "values": [{"smiles": "CNS(=O)(=O)c1ccc(CN2CCC(Nc3nc(Oc4c(C)cc(C#N)cc4C)c4sccc4n3)CC2)cc1", "CC50 at 120 h": 4420}]}, {"system": "Human immunodeficiency virus 1", "test": "Potency index, ratio of ETV EC50 to compound EC50 for HIV1 3B harboring reverse transcriptase YI88L mutant infected in human MT4 cells", "format": "functional", "conditions": "not given", "values": [{"smiles": "CNS(=O)(=O)c1ccc(CN2CCC(Nc3nc(Oc4c(C)cc(C#N)cc4C)c4sccc4n3)CC2)cc1", "Ratio EC50": 2}]}, {"system": "not listed separately", "test": "Selectivity index, ratio of CC50 for human mock-infected MT4 cells to EC50 for HIV1 3B harboring reverse transcriptase F227L/V106A double mutant infected in human MT4 cells", "format": "toxicity, cell-based", "conditions": "MT4 cells (mock-infected for CC50, HIV-1 infected for EC50)", "outline": "as §2", "values": [{"smiles": "CNS(=O)(=O)c1ccc(CN2CCC(Nc3nc(Oc4c(C)cc(C#N)cc4C)c4sccc4n3)CC2)cc1", "selectivity ratio": 1090}]}, {"system": "Human immunodeficiency virus 1", "test": "Potency index, ratio of ETV EC50 to compound EC50 for HIV1 3B harboring reverse transcriptase E138K mutant infected in human MT4 cells", "format": "functional", "conditions": "not given", "values": [{"smiles": "CNS(=O)(=O)c1ccc(CN2CCC(Nc3nc(Oc4c(C)cc(C#N)cc4C)c4sccc4n3)CC2)cc1", "Ratio EC50": 2}]}, {"system": "Human immunodeficiency virus 1", "test": "Antiviral activity against HIV1 3B harboring reverse transcriptase Y181C mutant infected in human MT4 cells assessed as protection against virus induced cytotoxicity after 5 days by MTT assay", "format": "functional, cell-based", "conditions": "Human immunodeficiency virus 1, 3B, MT4, 120 h", "outline": "as §1, with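 “wells.” for “wells. EC50 is the concentration giving 50% protection from viral cytopathogenicity.”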", "units": {"EC50": "nM"}, "values": [{"smiles": "CNS(=O)(=O)c1ccc(CN2CCC(Nc3nc(Oc4c(C)cc(C#N)cc4C)c4sccc4n3)CC2)cc1", "EC50": 4.8}]}, {"system": "Human immunodeficiency virus 1", "test": "Antiviral activity against HIV1 3B harboring reverse transcriptase Y188L mutant infected in human MT4 cells assessed as protection against virus induced cytotoxicity after 5 days by MTT assay", "format": "functional, cell-based", "conditions": "Human immunodeficiency virus 1, 3B, MT4, 120 h", "outline": "as §1", "units": {"EC50": "nM"}, "values": [{"smiles": "CNS(=O)(=O)c1ccc(CN2CCC(Nc3nc(Oc4c(C)cc(C#N)cc4C)c4sccc4n3)CC2)cc1", "EC50": 6.8}]}, {"system": "not listed separately", "test": "Selectivity index, ratio of CC50 for human mock-infected MT4 cells to EC50 for HIV1 3B harboring reverse transcriptase Y181C mutant infected in human MT4 cells", "format": "toxicity, cell-based", "conditions": "MT4 cells (mock-infected for CC50, HIV-1 infected for EC50)", "outline": "as §2", "values": [{"smiles": "CNS(=O)(=O)c1ccc(CN2CCC(Nc3nc(Oc4c(C)cc(C#N)cc4C)c4sccc4n3)CC2)cc1", "selectivity ratio": 911}]}, {"system": "Human immunodeficiency virus 1", "test": "Antiviral activity against wild type HIV1 3B harboring reverse transcriptase infected in human MT4 cells assessed as protection against virus induced cytotoxicity after 5 days by MTT assay", "format": "functional, cell-based", "conditions": "Human immunodeficiency virus 1, 3B, MT4, 120 h", "outline": "as §1, with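 “wells.” for “wells. EC50 is the concentration giving 50% protection from viral cytopathogenicity.”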", "units": {"EC50": "nM"}, "values": [{"smiles": "CNS(=O)(=O)c1ccc(CN2CCC(Nc3nc(Oc4c(C)cc(C#N)cc4C)c4sccc4n3)CC2)cc1", "EC50": 1.5}]}, {"system": "Human immunodeficiency virus 1", "test": "Antiviral activity against HIV1 3B harboring reverse transcriptase F227L/V106A double mutant infected in human MT4 cells assessed as protection against virus induced cytotoxicity after 5 days by MTT assay", "format": "functional, cell-based", "conditions": "Human immunodeficiency virus 1, 3B, MT4, 120 h", "outline": "as §1", "units": {"EC50": "nM"}, "values": [{"smiles": "CNS(=O)(=O)c1ccc(CN2CCC(Nc3nc(Oc4c(C)cc(C#N)cc4C)c4sccc4n3)CC2)cc1", "EC50": 4.1}]}, {"system": "Human immunodeficiency virus 1", "test": "Antiviral activity against HIV1 3B harboring reverse transcriptase E138K mutant infected in human MT4 cells assessed as protection against virus induced cytotoxicity after 5 days by MTT assay", "format": "functional, cell-based", "conditions": "Human immunodeficiency virus 1, 3B, MT4, 120 h", "outline": "as §1", "units": {"EC50": "nM"}, "values": [{"smiles": "CNS(=O)(=O)c1ccc(CN2CCC(Nc3nc(Oc4c(C)cc(C#N)cc4C)c4sccc4n3)CC2)cc1", "EC50": 6.6}]}, {"system": "not listed separately", "test": "Selectivity index, ratio of CC50 for human mock-infected MT4 cells to EC50 for HIV1 3B harboring reverse transcriptase K103N mutant infected in human MT4 cells", "format": "toxicity, cell-based", "conditions": "MT4 cells (mock-infected for CC50, HIV-1 infected for EC50)", "outline": "as §2", "values": [{"smiles": "CNS(=O)(=O)c1ccc(CN2CCC(Nc3nc(Oc4c(C)cc(C#N)cc4C)c4sccc4n3)CC2)cc1", "selectivity ratio": 2880}]}, {"system": "Human immunodeficiency virus 1", "test": "Potency index, ratio of ETV EC50 to compound EC50 for HIV1 3B harboring reverse transcriptase Y181C mutant infected in human MT4 cells", "format": "functional", "conditions": "not given", "values": [{"smiles": "CNS(=O)(=O)c1ccc(CN2CCC(Nc3nc(Oc4c(C)cc(C#N)cc4C)c4sccc4n3)CC2)cc1", "Ratio EC50": 2}]}, {"system": "not listed separately", "test": "Selectivity index, ratio of CC50 for human mock-infected MT4 cells to EC50 for HIV1 3B harboring reverse transcriptase E138K mutant infected in human MT4 cells", "format": "toxicity, cell-based", "conditions": "MT4 cells (mock-infected for CC50, HIV-1 infected for EC50)", "outline": "as §2", "values": [{"smiles": "CNS(=O)(=O)c1ccc(CN2CCC(Nc3nc(Oc4c(C)cc(C#N)cc4C)c4sccc4n3)CC2)cc1", "selectivity ratio": 665}]}, {"system": "not listed separately", "test": "Antiviral activity against HIV2 ROD harboring reverse transcriptase infected in human MT4 cells assessed as protection against virus induced cytotoxicity after 5 days by MTT assay", "format": "functional, cell-based, Human immunodeficiency virus type 2 (ISOLATE ROD)", "conditions": "Human immunodeficiency virus 2, MT4, 120 h", "outline": "as §1", "units": {"EC50": "nM"}, "values": [{"smiles": "CNS(=O)(=O)c1ccc(CN2CCC(Nc3nc(Oc4c(C)cc(C#N)cc4C)c4sccc4n3)CC2)cc1", "EC50": "> 4420"}]}, {"system": "not listed separately", "test": "Selectivity index, ratio of CC50 for human mock-infected MT4 cells to EC50 for HIV1 RES056 harboring reverse transcriptase K103N/Y181C double mutant infected in human MT4 cells", "format": "toxicity, cell-based", "conditions": "MT4 cells (mock-infected for CC50, HIV-1 infected for EC50)", "outline": "as §2", "values": [{"smiles": "CNS(=O)(=O)c1ccc(CN2CCC(Nc3nc(Oc4c(C)cc(C#N)cc4C)c4sccc4n3)CC2)cc1", "selectivity ratio": 136}]}, {"system": "not listed separately", "test": "Selectivity index, ratio of CC50 for human mock-infected MT4 cells to EC50 for HIV1 3B harboring reverse transcriptase Y188L mutant infected in human MT4 cells", "format": "toxicity, cell-based", "conditions": "MT4 cells (mock-infected for CC50, HIV-1 infected for EC50)", "outline": "as §2", "values": [{"smiles": "CNS(=O)(=O)c1ccc(CN2CCC(Nc3nc(Oc4c(C)cc(C#N)cc4C)c4sccc4n3)CC2)cc1", "selectivity ratio": 647}]}]}
